Screens as filed in PubChem BioAssay.
In the library only some 3% were active in any assay of this set; here they are far more common.
MEKK2 mut-MEK5 = signal of MEK5 binding to mutant human MEKK2 PB1 domain; bead flow cytometry, Alexa488-MEK5 binding to MEKK2 mutant; percent response, % at 10 µM; hit rate 0.35% among 290,000; AID 1530; in the data active = percent response above about 24%, passing the limit was not always enough
UCH37 inh = inhibitors of human deubiquitinating enzyme UCH37. Q9Y5K5. purified proteasome/UCH37, Ub-AMC cleavage fluorescence. inhibition, % (test concentration not listed). hit rate 0.33% among 330,000;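 active = mean inhibition over replicate wells above about 20%, limit read from the data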
Target sequence (Q9Y5K5 whole entry, looked up): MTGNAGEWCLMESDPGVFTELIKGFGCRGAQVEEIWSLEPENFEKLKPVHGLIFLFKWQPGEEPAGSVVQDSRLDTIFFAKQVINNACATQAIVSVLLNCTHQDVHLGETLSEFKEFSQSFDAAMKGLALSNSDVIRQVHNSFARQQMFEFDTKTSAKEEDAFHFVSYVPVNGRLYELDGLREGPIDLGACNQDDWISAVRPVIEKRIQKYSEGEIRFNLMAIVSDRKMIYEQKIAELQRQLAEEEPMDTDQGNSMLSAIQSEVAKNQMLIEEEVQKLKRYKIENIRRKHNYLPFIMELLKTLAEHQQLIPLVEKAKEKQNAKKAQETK
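Material: human UCH37 enzyme supplied as purified proteasome complex / Amount: 0.15 nM proteasome as dispensed / Buffer or medium: pH 7.4 Tris-HCl (50 mM) with ovalbumin, ATP-MgCl2, DTT / Times: preincubation 30 min, reaction 25 min, room temperature / Technique: AMC fluorescence from Ub-AMC cleavage, excitation 355 nm, emission 460 nm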
Apaf1 inhib = human Apaf-1 inhibition. O14727. reconstituted apoptosome caspase-3 activity, DEVD-Rh110 fluorescence. inhibition, % at 20 µM. AID 489030. hit rate 0.71% among 330,000; active = inhibition of at least 40% at 20 µM
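detection = Rh110 fluorescence intensity | test system = biochemical Apaf-1 apoptosome reconstitution | also added = cytochrome c and DEVD-Rh110 substrate | schedule = 30 min plus 50 min, RT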
UBC13 polyUb = blocks human UBC13 polyubiquitin chain formation. P61088. TR-FRET. inhibition, % at 20 µM. hit rate 0.47% among 330,000. AID 485273; in the data active = inhibition above about 45%, passing the limit was not always enough
Target sequence (P61088 whole entry, looked up): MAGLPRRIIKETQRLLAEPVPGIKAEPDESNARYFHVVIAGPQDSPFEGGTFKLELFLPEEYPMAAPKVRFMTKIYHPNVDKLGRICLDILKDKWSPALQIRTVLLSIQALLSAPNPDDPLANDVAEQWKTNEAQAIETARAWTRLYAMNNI
MEKK2wt PB1 HTS = raises or lowers MEK5 binding to wildtype human MEKK2 PB1 domain. Q9Y2U5. bead flow cytometry, Alexa488-MEK5 binding to MEKK2 WT; actives lie on both sides. binding response (% of control), % at 10 µM. hit rate 1.1% among 290,000. AID 1531; in the data active = binding response below about 67% or above about 130%
MEKK3 PB1 HTS = modulators (inhibitors or enhancers) of MEK5 binding to human MEKK3 PB1 domain. Q99759. bead-based flow cytometry, Alexa488-MEK5 binding to MEKK3; actives lie on both sides; 0 = blocked by unlabeled MEK5, 100 = vehicle. binding response (% of control), % at 10 µM. hit rate 1.4% among 290,000. AID 1529;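 active = binding response more than 3 SD above or below the average of its plate-row segment, actives on both sides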;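 also: Alexa488 bead fluorescence after subtracting the streptavidin-only scavenger bead signal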
MEKK2wt confirm = raises or lowers MEK5 binding to wildtype human MEKK2, retest; bead flow cytometry, Alexa488-MEK5 binding to MEKK2 WT; actives lie on both sides; hit rate 2.4% among 5,900; AID 1892; binding response (% of control), % at 10 µM; shares compounds with MEKK3 PB1 HTS; in the data active = binding response below about 16% or above about 210%; inactive = in between
MEKK2mut-MEK5 = signal of MEK5 binding to mutant human MEKK2, retest; shares compounds with MEKK3 PB1 HTS; bead flow cytometry, Alexa488-MEK5 binding to MEKK2 mutant; percent response, % at 10 µM; hit rate 2% among 5,900; AID 1893; in the data active = percent response mostly above about 71%, no sharp cut-off; inactive = mostly below about 38%;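 also: higher means compound restores mutant binding toward wildtype level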
MEKK3-MEK5 inh = confirmation of inhibitors of MEK5 binding to human MEKK3; hit rate 1.8% among 5,900; AID 1894; binding response (% of control), % at 10 µM; bead flow cytometry, Alexa488-MEK5 binding to MEKK3; hits give low values; shares compounds with MEKK3 PB1 HTS;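 active = binding response below 72% of control, or above a set upper limit, though filed actives all read lower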;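 also: lower values mean stronger disruption of MEK5 binding to MEKK3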
Numbers stand for hits; 0 = inactive; - = not tested or not shown; [ ] = remark or other dose.

SMILES	MEKK2 mut-MEK5	UCH37 inh	Apaf1 inhib	UBC13 polyUb	MEKK2wt PB1 HTS	MEKK3 PB1 HTS	MEKK2wt confirm	MEKK2mut-MEK5	MEKK3-MEK5 inh
O=C(Nc1cc(C(F)(F)F)ccc1Cl)C(NCc1ccccc1)c1ccccc1 (centres undefined)	0	0	0	0	0	0	-	-	-
CC(=O)O[C@H]1[C@H](C)OC=C[C@@H]1OC(C)=O	0	0	0	0	151	0	0	0	0
CCC(CC)n1[nH]c(=O)cc1N	0	0	0	0	0	128	0	0	0
CC(=O)c1ccc(N2Cc3ccccc3C2=NC(=O)Nc2ccccc2)cc1	-	0	-	-	-	-	-	-	-
O=C(CCC1CCCC1)NCc1ccccn1	0	0	0	0	0	0	-	-	-
Cc1cccc(C)c1OCCOCCN1CCN(C)CC1	0	0	0	0	145	0	0	0	0
Cc1ccc(Cl)cc1NS(=O)(=O)c1cc2[nH]c(=O)c(=O)[nH]c2cc1C	0	0	0	0	0	0	-	-	-
COc1ccc(NC(=O)CN2CCCC2)cc1	0	0	0	0	0	0	-	-	-
COCCCNC(=O)CSc1nc2ccccc2c(=O)n1CCc1ccc(S(N)(=O)=O)cc1	0	0	0	0	0	0	-	-	-
CNC(=O)C(=O)Nc1cc2c3c(c1)CCC(=O)N3CCC2	0	0	0	0	0	0	-	-	-
CC(C)CC(=O)/C(=C/c1ccc(N(C)C)cc1)n1cncn1	0	0	0	0	37[inhibitor]	69[inhibitor]	0	0	0
Cc1cccc(Nc2nnc(-c3ccc(N4CCOCC4)c([N+](=O)[O-])c3)c3ccccc23)c1	0	0	0	0	0	131	0	0	0
O=[N+]([O-])c1cccc(C=NN=C2c3ccccc3-c3ccccc32)c1O	-	0	-	-	-	-	-	-	-
COc1ccc(C(OCC(O)CNCCc2ccc(S(N)(=O)=O)cc2)c2ccc(OC)cc2)cc1 (centres undefined)	0	0	0	0	0	0	-	-	-
COc1ccc(/C=C/CN2CCCC(C(=O)c3ccc(OC)c(F)c3)C2)cc1 (centres undefined)	0	0	0	0	140	0	0	0	0
CCN(Cc1ccccc1)C(=O)COC(=O)CNS(=O)(=O)c1ccc(C)cc1	0	0	0	0	0	0	-	-	-
O=C(CN1CCN(C(=O)c2cccs2)CC1)NC1CCCCC1	0	0	0	0	0	81[inhibitor]	0	0	0
CCOc1ccccc1CN1CCNC(=O)C1CC(=O)NCCC1=CCCCC1 (centres undefined)	24	0	0	0	0	0	0	0	0
O=C(COc1ccc(-n2cnnn2)cc1)Nc1ccccc1OC(F)F	-	0	0	0	-	-	-	-	-
CCOC(=O)C1=C(NC(=S)NC(=O)c2ccccc2)c2ccccc2CC1(C)CC (centres undefined)	0	0	0	0	30[inhibitor]	0	0	0	0
CCOc1ccc(C(=O)Nc2ccc3nc(N4CCN(CC)CC4)cc(C)c3c2)cc1	0	0	0	0	148	0	0	0	0
CCCSc1ncnc2sc(C)c(C)c12	0	0	0	0	8.0[inhibitor]	4.0[inhibitor]	10[inhibitor]	0	52
COc1ccc(Oc2ccc(C(F)(F)F)cc2NC(=O)c2ccc(F)cc2)cc1	0	0	0	0	0	133.0	0	0	0
CN(C)C1(CNCC(O)c2ccccc2)CCCCC1 (centres undefined)	0	0	0	0	0	0	-	-	-
COCCn1c(C)cc(C(=O)COC(=O)CNC(=O)c2ccccc2)c1C	0	0	0	0	0	0	-	-	-
SMILES	MEKK2 mut-MEK5	UCH37 inh	Apaf1 inhib	UBC13 polyUb	MEKK2wt PB1 HTS	MEKK3 PB1 HTS	MEKK2wt confirm	MEKK2mut-MEK5	MEKK3-MEK5 inh
O=C(CN1CCN(Cc2ccccc2Cl)CC1)N/N=C/c1ccco1	0	-	0	0	0	0	-	-	-
Cc1cc(NC(=O)CSc2nnc(-c3cccnc3)n2C)no1	0	0	0	0	0	0	-	-	-
COc1ccccc1N1CCN(C(=O)Cn2cnc3c2c(=O)n(C)c(=O)n3C)CC1	0	0	0	0	0	0	-	-	-
CC(/C=C/c1ccccc1)=NNC(=O)c1nc2nc(C)cc(C)n2n1	-	0	-	-	-	-	-	-	-
CCc1cccc(NC(=S)N(CCOC)C2CCN(C(C)=O)CC2)c1	34	0	0	0	0	123	0	0	0
CC(C)(C)OC(=O)N1CCC(c2cc(=O)n3[nH]cc(C(=O)Nc4ccc(F)c(Cl)c4)c3n2)CC1	0	0	0	0	0	129	0	0	0
COc1ccc2nc(NC(=O)Cn3cnc4ccccc4c3=O)sc2c1	0	0	0	0	49[inhibitor]	68[inhibitor]	0	0	0
CCOC(=O)N1CCC(N(CCN(C)C)C(=S)Nc2ccccc2OC)CC1	0	0	0	0	0	0	-	-	-
CCOc1ccccc1N(CC(=O)NCCSc1ccccc1)S(C)(=O)=O	0	0	0	0	0	132.0	0	0	0
O=C(NN=Cc1cccc(NC(=O)c2ccc(Cl)cc2)c1)c1ccc(O)cc1	-	0	-	-	-	-	-	-	-
O=C1c2ccccc2NC(c2cn[nH]c2-c2ccc(Cl)cc2)N1O (centres undefined)	0	-	0	0	0	0	-	-	-
O=C(Nc1ccc(C2=NCCN2)cc1)c1ccc(Cl)c(C(=O)Nc2ccc(C3=NCCN3)cc2)c1	0	-	0	106	144	66[inhibitor]	0	0	0
COc1ccccc1N1CCN(CCOc2c(OC)cccc2OC)CC1	0	0	0	0	0	0	-	-	-
O=C(NCC1CCCO1)C1CCCN1C(=O)Nc1ccc(Cl)c(Cl)c1 (centres undefined)	0	0	0	0	5.0[inhibitor]	4.0[inhibitor]	0	0	0
CN(C)CCCNS(=O)(=O)c1cc(Cl)c(Cl)cc1Cl	0	0	0	0	0	0	-	-	-
COc1ccc(/C=C(/NC(=O)c2ccco2)C(=O)N2CCCCC2)cc1	0	0	0	0	0	0	-	-	-
OC12CCCCC1C(c1ccc3c(c1)OCO3)N(Cc1cccc(F)c1)CC2 (centres undefined)	0	0	-	-	0	0	-	-	-
O=C(NCCc1ccccc1)C(=O)NCC1CCCN1S(=O)(=O)c1ccccc1 (centres undefined)	-	0	0	0	-	-	-	-	-
CCOC(=O)c1sc(NC(=O)Nc2ccc(Cl)cc2)cc1C	0	-	0	0	138	0	-2.0[inhibitor]	0	0
